Screens: PubChem BioAssay, Broad Institute
CaV13 FRET inh = Primary screen for inhibitors of IQ motif and Ca2+-dependent inactivation inhibitor domain binding in CACNA1D, Förster resonance energy transfer in living cells, …. HEK cells, CFP/YFP FRET ICDI-IQ, plate reader, 10 min; percent FRET-ratio fall versus neutral wells. inhibition, % at 12.3 µM. 0.098% of 340,000 active;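 active = mean replicate inhibition of at least 30% and at least 1% of replicates passing that level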;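 also: 0% = median of the neutral control wells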
S100A4 inh HTS = blocks human S100A4 binding to myosin IIA peptide | P26447 | S100A4/TAMRA-MyoIIA peptide fluorescence polarization | inhibition, % at 10.7 µM | 0.14% of 360,000 active | AID 652163;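 active = mean inhibition of at least 70% across replicates, with every replicate also reaching that level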
Target sequence (P26447 whole entry, looked up): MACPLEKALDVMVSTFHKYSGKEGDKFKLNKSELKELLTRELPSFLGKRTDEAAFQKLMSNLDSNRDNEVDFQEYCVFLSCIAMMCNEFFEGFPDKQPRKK
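Material: human S100A4 monomer with TAMRA-labelled myosin IIA peptide; buffer or medium: HEPES pH 7.2 with CaCl2, KCl, NaCl, DTT, Triton; compound dosing: one concentration per compound; schedule: 5 min incubation before reading; benchmarks: neutral control DMSO, positive control TFP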
DENV2 CPE rescue = protects cells from dengue virus 2 cytopathic effect | CPE inhibition, % at 9.99 µM | DENV2-infected cells, cytopathic effect rescue, plate reader | AID 651640 | 1.7% of 350,000 active; in the data active = CPE inhibition above about 20%, passing the limit was not always enough; tested in BHK-21 cells;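 also: 0% = median of neutral control wells and 100% = median of positive control wells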
AF4-AF9 inh = blocks AF4 peptide binding to human AF9; AID 651704; inhibition, % at 10 µM; AlphaScreen, biotin-AF4 peptide binding to FLAG-AF9; 0.47% of 350,000 active;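 active = every replicate reaching a set inhibition limit, whatever the replicate mean, cut at about 25% in these data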;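 also: 0% = plate neutral control median and 100% = total signal loss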
SIRT5 inh = inhibitors of human sirtuin-5 desuccinylase. Purified SirT5, succinyl-peptide AMC, trypsin-coupled fluorescence. AID 652115. inhibition, % at 15 µM. 1.1% of 330,000 active; in the data active = inhibition above about 15%
Target sequence (Q9NXA8 whole entry, looked up): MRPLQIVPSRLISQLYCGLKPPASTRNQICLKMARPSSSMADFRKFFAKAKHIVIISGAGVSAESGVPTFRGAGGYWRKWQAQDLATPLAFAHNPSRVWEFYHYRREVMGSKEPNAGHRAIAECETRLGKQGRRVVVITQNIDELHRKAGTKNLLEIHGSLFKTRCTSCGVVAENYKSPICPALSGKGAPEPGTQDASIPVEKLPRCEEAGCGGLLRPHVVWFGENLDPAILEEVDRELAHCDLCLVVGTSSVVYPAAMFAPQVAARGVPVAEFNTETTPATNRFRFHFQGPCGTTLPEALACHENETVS
* = called active by the depositor; ? = inconclusive; · = no result given. Only some compounds are listed: those with a hit (about 2.7% of all), similar ones and a draw of the others.

SMILES | CaV13 FRET inh | S100A4 inh HTS | DENV2 CPE rescue | AF4-AF9 inh | SIRT5 inh
C[C@@H]1CN([C@@H](C)CO)S(=O)(=O)c2ccc(/C=C/c3ccccc3)cc2O[C@@H]1CN(C)C(=O)C1CC1 | · | -6 | 2 | 5 | 17*
C(=N\N1CCN(c2ccccn2)CC1)/c1cccc2ccccc12 | -4 | 0 | 3 | 27* | -6
O=C(Nc1cc(F)ccc1F)N1C[C@@H]2[C@H](c3ccccc31)[C@H](CO)N2Cc1ccncc1 | · | 0 | -5 | 0 | 22*
CNC[C@H]1Oc2ccc(NS(C)(=O)=O)cc2CC(=O)N([C@@H](C)CO)C[C@@H]1C | · | 6 | 4 | -4 | -4
COc1ccc(NC(=O)N(C)C[C@H]2OCCCC[C@@H](C)Oc3ccc(NC(=O)NC4CCCCC4)cc3C(=O)N([C@H](C)CO)C[C@@H]2C)cc1 | · | 134* | ? | 0 | 4
COc1ccc(S(=O)(=O)Nc2ccc3c(c2)C(=O)N([C@@H](C)CO)C[C@H](C)[C@@H](CN(C)C(=O)Nc2ccc(F)cc2)OCCCC[C@@H](C)O3)cc1 | · | -24 | 18 | 2 | 16*
CCN(CC(=O)Nc1c(F)cccc1F)C(=O)CNC(=O)c1ccc2ccccc2c1 | -16 | 17 | -3 | -3 | -25
CO[C@@H]1CN(C)C(=O)c2ccc(NC(=O)c3cccc(F)c3)cc2OC[C@H](C)NC[C@@H]1C | · | 22 | 24* | -2 | -4
O=C(C[C@@H]1CC[C@@H]2[C@H](COC[C@H](O)CN2C(=O)c2ccccc2F)O1)NCc1ccccc1 | · | -1 | ? | 0 | -2
COc1ccc(CNC(=O)C[C@H]2C=C[C@H](NC(=O)c3ccc4c(c3)OCO4)[C@H](CO)O2)cc1 | · | 5 | 61* | -6 | -4
CCCNC(=O)N1C[C@H](O)COC[C@H]2O[C@H](CC(=O)N[C@@H]3CCN(Cc4ccccc4)C3)CC[C@@H]21 | · | 2 | ? | -2 | 7
O=C(C[C@@H]1C[C@@H]2c3cc(NC(=O)c4ccc5c(c4)OCO5)ccc3O[C@@H]2[C@H](CO)O1)NC1CCCC1 | · | -14 | 38* | -2 | 1
C[C@H]1CCCCO[C@H](CN(C)C(=O)c2ccccc2)[C@@H](C)CN([C@@H](C)CO)C(=O)c2cc(N(C)C)ccc2O1 | · | -28 | -5 | 5 | -1
CCN1CCN(c2ccc(S(=O)(=O)N3CCCCC3)cc2NC(=O)/C=C/c2ccc([N+](=O)[O-])cc2)CC1 | -1 | -14 | -4 | 14 | 14
CN(C)S(=O)(=O)n1cc(/C=C(\NC(=O)c2ccccc2Cl)C(=O)NCCCn2ccnc2)c2ccccc21 | -3 | 23 | -6 | 4 | 19*
COCC#Cc1cnc2c(c1)C(=O)N([C@@H](C)CO)C[C@@H](C)[C@H](CN(C)C(=O)Nc1cccc(F)c1)O2 | · | -8 | 0 | 2 | -2
C[C@@H]1CCCCO[C@H](CN(C)Cc2ccc(C(F)(F)F)cc2)[C@@H](C)CN([C@H](C)CO)C(=O)c2cc(NS(=O)(=O)c3ccc(F)cc3)ccc2O1 | · | 1 | -15 | -1 | 2
C#CCOCCOCCOCCNc1nc(N2CCOCC2)nc(N2CCN(C(=O)[C@H](CCCCN)n3cc([C@@H](N)C(C)CC)nn3)CC2)n1 (some centres not stated) | -12 | -1 | ? | 2 | 8
Cc1noc(C)c1NC(=O)Nc1ccc2c(c1)C(=O)N([C@H](C)CO)C[C@@H](C)[C@H](CN(C)C(=O)c1ccccc1)OCCCC[C@H](C)O2 | · | 50 | 14 | -4 | -2
Cc1nc2nc(-c3ccc(F)cc3)cn2nc1C | -22 | -12 | 16 | -3 | 6
COc1ccc(CN(C)C[C@H]2Oc3ccc(NC(=O)Cc4cn(C)c5ccccc45)cc3C(=O)N([C@@H](C)CO)C[C@@H]2C)cc1 | · | -12 | 10 | 6 | 1
COc1ccc(NC(=O)NNS(=O)(=O)c2cc(C)ccc2C)cc1OC | -6 | 3 | 2 | 2 | -2
C[C@@H]1CN([C@@H](C)CO)C(=O)c2cc(-c3ccc(C#N)cc3)cnc2O[C@@H]1CN(C)C(=O)Nc1ccc(C(F)(F)F)cc1 | · | 4 | ? | -1 | 7
O=C(C[C@H]1CC[C@@H]2[C@H](COC[C@@H](O)CN2C(=O)c2cccnc2)O1)NCc1ccc(-c2ccccc2)cc1 | · | -27 | 23* | -3 | -2
COCC(=O)N1[C@@H](C#N)[C@@H](c2ccc(C3=CCCCC3)cc2)[C@@H]1CO | · | 1 | 24* | 3 | 3
SMILES | CaV13 FRET inh | S100A4 inh HTS | DENV2 CPE rescue | AF4-AF9 inh | SIRT5 inh
C[C@@H]1CN([C@@H](C)CO)C(=O)c2cc(NC(=O)Cn3cnnn3)ccc2O[C@@H]1CN(C)Cc1ccc(Cl)c(Cl)c1 | · | -27 | 52* | 7 | -3
C[C@@H]1CN([C@H](C)CO)C(=O)Cc2cc(N(C)C)ccc2O[C@@H]1CN(C)C(=O)Nc1ccc2c(c1)OCO2 | · | 10 | 12 | 0 | -2
COc1ccc(OC)c(NC(=O)NNS(=O)(=O)c2ccc(C)cc2C)c1 | -3 | -2 | 23* | -9 | -4
C[C@@H]1CN([C@@H](C)CO)C(=O)c2cc(-c3ccc(C(=O)N(C)C)cc3)cnc2O[C@H]1CN(C)C | · | 4 | 2 | -2 | -10
CCOc1cc(/C=N/NC(=O)c2ccc(-c3csc(Nc4ccc(C)cc4)n3)cc2)ccc1OCC(=O)O | -4 | 0 | -3 | -3 | 2
COc1ccc(-c2[nH]ncc2CN2CCCC(C(=O)c3cccc(OC)c3)C2)cc1 (configuration not stated) | -5 | -3 | -3 | 2 | 18*
CC(=O)N1CCC2(CC1)C/C(=N\NC(=S)Nc1ccccc1C)c1cc(O)ccc1O2 | -2 | -2 | 4 | 13 | 21*
Cc1ccc(S(=O)(=O)Nc2ccc3c(c2)C(=O)N([C@H](C)CO)C[C@H](C)[C@H](CN(C)S(=O)(=O)c2c(C)noc2C)O3)cc1 | · | -14 | ? | 2 | 4
CC(C)(C)OC(=O)N1CCC(NC(=O)c2nc[nH]c2C(=O)NCC(=O)OCc2ccccc2)CC1 | -6 | -1 | 38* | -4 | ·
CO[C@H]1CN(C)C(=O)c2cc(NC(C)=O)ccc2OC[C@H](C)N(C(=O)Cc2cccnc2)C[C@H]1C | · | -11 | -6 | 3 | 1
C[C@H]1CN([C@@H](C)CO)S(=O)(=O)c2ccc(-c3ccc(C#N)cc3)cc2O[C@@H]1CN(C)Cc1cccc(F)c1 | · | -14 | 0 | 0 | 16*
C[C@@H]1CN([C@@H](C)CO)S(=O)(=O)c2ccc(-c3ccncc3)cc2O[C@H]1CN(C)C(=O)CC1CC1 | · | -1 | 85* | -1 | -2
COc1ccc2cc3cc(C(=O)N4CCCCC4C)oc3nc2c1 (configuration not stated) | -13 | 2 | -4 | 3 | 18*
C[C@H](CO)N1C[C@H](C)[C@@H](CN(C)C(=O)c2ccc(F)cc2)Oc2ncc(-c3ccc(F)cc3)cc2C1=O | · | -7 | 48* | -2 | 1
